Measured values gathered from unrelated publications.
Each line is one published result; the experiments were not run side by side.
Target: Serine/threonine-protein kinase WNK2 (WNK2, Homo sapiens, UniProt Q9Y3S1)

SMILES | assay | setting | remaining binding [%]
CC(C)(O)c1cncc(-c2nc3ccc(F)cc3n2C2CC2)c1 | cell-free assay, competition with immobilised ligand | 1 µM | 100
C=CC(=O)N1CCC(C(=O)NCC(=O)N2CCN(c3nc(-c4cnc(N)nc4C(F)F)nc(N4CCOCC4)n3)CC2)CC1 | binding, competition with immobilised ligand | 1 µM | 92
CCC(=N\O)/C(C)=C/c1ccc(F)cc1 | cell-free assay, competition with immobilised ligand | 1 µM | 80
O=C(NCC1CCOCC1)c1n[nH]cc1NC(=O)c1c(F)cccc1F | binding, competition with immobilised ligand | 1 µM | 81
C[C@H]1CCN(c2nccc(-c3cnn4ncccc34)n2)C1 | binding | 1 µM | 98
C[C@@H](c1ccc(-n2cnc3c(N)ncnc32)cc1)N1CCc2nn(C)c(Cc3ccccc3)c2C1=O | binding, competition with immobilised ligand | 0.1 µM | 65
O=C(c1ccc(Nc2ncc(Cl)c(-c3cc4ccccc4s3)n2)cc1)N1CCC(N2CCCC2)CC1 | binding, competition with immobilised ligand | 1 µM | 83
CNC(=O)Nc1ccc2c(c1)CC[C@@]21OC(=O)N(CC(=O)N(Cc2ccc(F)cc2)[C@@H](C)C(F)(F)F)C1=O | cell-free assay, competition with immobilised ligand | 1 µM | 100
CN(C)c1ncc(F)c(-c2cnn3ncccc23)n1 | binding | 1 µM | 82
CC1=C(C#N)[C@@H](c2ccc3[nH]nc(C)c3c2)C(C#N)=C(c2ccc(Cl)cc2)N1 | cell-free assay, competition with immobilised ligand | 1 µM | 100
O=C(c1ccc(Nc2nccc(-c3cc4ccccc4s3)n2)cc1)N1CCC(N2CCCC2)CC1 | binding, competition with immobilised ligand | 1 µM | 87
c1cnn2ncc(-c3ccnc(N4CCC45COC5)n3)c2c1 | binding | 1 µM | 78
Cc1nc(Cc2cccc(C(F)(F)F)c2)sc1-c1ccc(C(N)=O)nc1 | cell-free assay, competition with immobilised ligand | 1 µM | 100
COc1cnc(Nc2cccc(S(N)(=O)=O)c2)nc1N1CCN(c2ccccc2)C(=O)C1 | binding, competition with immobilised ligand | 1 µM | 100
Cc1cnc(Nc2ccc(C(=O)N3CCC(N4CCCC4)CC3)cc2)nc1-c1cc2ccccc2s1 | binding, competition with immobilised ligand | 1 µM | 69
CN(C)c1nccc(-c2cnn3ncccc23)n1 | binding | 1 µM | 37
CNC(=O)[C@@H]1CC[C@@H](n2c(-c3ccc4cnccc4c3)nc3ccc(C(=O)NCc4cccc(C(N)=O)c4)cc32)C1 | binding, competition with immobilised ligand | 1 µM | 100
N[C@H]1CCN(c2nccc(-c3cnn4ncccc34)n2)C1 | binding | 1 µM | 100
CCS(=O)(=O)c1cc2cc(C[C@@](O)(CC(C)(C)c3ccc(F)cc3C(N)=O)C(F)(F)F)[nH]c2cn1 | cell-free assay, competition with immobilised ligand | 1 µM | 46
FC(F)(F)Oc1cccc(-c2cnc3ccc(-c4ccncc4)nn23)c1 | binding, competition with immobilised ligand | 5 µM | 86
CC1CCCN1c1nccc(-c2cnn3ncccc23)n1 (stereo not drawn) | binding | 1 µM | 100
